Assay outcomes from PubChem BioAssay.
This is a sample that favours compounds with a hit; in the whole collection about 2.9% have one here.
MEKK3 PB1 HTS – modulators of MEKK3-MEK5 PB1 binding, primary screen, biochemical, wildtype MEKK3, multiplex bead flow cytometry, Alexa488-MEK5; Mitogen-activated protein kinase kinase kinase 3 (Homo sapiens), Q99759; bead-based flow cytometry, Alexa488-MEK5 binding to MEKK3; actives lie on both sides; 0 = blocked by unlabeled MEK5, 100 = vehicle; binding response (% of control), % at 10 µM; 290,000 tested, 1.4% active; AID 1529, 2009;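 active = binding response more than 3 SD above or below the average of its plate-row segment, actives on both sides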;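 note: Alexa488 bead fluorescence after subtracting the streptavidin-only scavenger bead signal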
Target sequence (Q99759 whole entry, looked up): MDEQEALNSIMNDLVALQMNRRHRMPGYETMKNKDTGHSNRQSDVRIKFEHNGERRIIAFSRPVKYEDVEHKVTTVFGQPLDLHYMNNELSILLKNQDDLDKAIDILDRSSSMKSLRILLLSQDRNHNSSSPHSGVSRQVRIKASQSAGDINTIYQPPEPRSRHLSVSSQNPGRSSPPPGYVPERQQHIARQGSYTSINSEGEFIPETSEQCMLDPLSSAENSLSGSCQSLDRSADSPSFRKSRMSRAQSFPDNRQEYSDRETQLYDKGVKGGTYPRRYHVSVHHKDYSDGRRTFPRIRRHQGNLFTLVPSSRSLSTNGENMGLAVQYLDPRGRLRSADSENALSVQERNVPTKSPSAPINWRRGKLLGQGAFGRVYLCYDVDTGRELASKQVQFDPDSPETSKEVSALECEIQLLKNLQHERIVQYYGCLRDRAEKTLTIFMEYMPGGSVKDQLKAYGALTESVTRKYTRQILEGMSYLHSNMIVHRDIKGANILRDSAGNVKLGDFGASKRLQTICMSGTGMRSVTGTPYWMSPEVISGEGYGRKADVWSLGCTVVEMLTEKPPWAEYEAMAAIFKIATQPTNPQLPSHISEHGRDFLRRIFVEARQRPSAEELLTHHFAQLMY
MEKK2 mut-MEK5 – MEK5 binding signal on mutant MEKK2 PB1, primary screen, biochemical, multiplex bead flow cytometry, Alexa488-MEK5; Alexa488-MEK5 binding to MEKK2 mutant; percent response, % at 10 µM; 290,000 tested, 0.35% active; AID 1530, 2009; in the data active = percent response above about 24%, passing the limit was not always enough
Apaf-1 inh – inhibitors of human Apaf-1 apoptosome, primary screen, biochemical, DEVD-Rh110 fluorescence, uHTS; reconstituted apoptosome caspase-3 activity; 330,000 tested, 0.71% active; Apoptotic protease-activating factor 1 (Homo sapiens), O14727; inhibition, % at 20 µM; active = inhibition of at least 40% at 20 µM;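 note: plate controls were DMSO wells for no effect and DEVD-CHO caspase inhibitor wells for full effect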
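Material: reconstituted apoptosome with Apaf-1, cytochrome c, caspase-9, procaspase-3, dATP. Technique: Rh110 fluorescence intensity. Buffer or medium: pH 7.5 Hepes buffer with CHAPS, BSA, DTT. Times: 30 min plus 50 min, RT.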
UBC13 polyUb – UBC13 polyubiquitin chain formation inhibitors, primary screen, biochemical, TR-FRET, uHTS; inhibition, % at 20 µM; Ubiquitin-conjugating enzyme E2 N (Homo sapiens), P61088; 330,000 tested, 0.47% active; AID 485273, 2010; in the data active = inhibition above about 45%, passing the limit was not always enough
MEKK2wt PB1 HTS – modulators of MEK5 binding to wildtype MEKK2, primary screen, biochemical, multiplex bead flow cytometry, Alexa488-MEK5 | Mitogen-activated protein kinase kinase kinase 2 (Homo sapiens), Q9Y2U5 | Alexa488-MEK5 binding to MEKK2 WT; actives lie on both sides | binding response (% of control), % at 10 µM | 290,000 tested, 1.1% active | AID 1531, 2009; in the data active = binding response below about 67% or above about 130%
MEKK2wt confirm – modulators of MEK5 binding to wildtype MEKK2, confirmation, biochemical, single concentration, multiplex bead flow cytometry; Alexa488-MEK5 binding to MEKK2 WT; actives lie on both sides; 5,900 tested, 2.4% active; binding response (% of control), % at 10 µM; shares compounds with MEKK3 PB1 HTS; in the data active = binding response below about 16% or above about 210%; inactive = in between
MEKK2mut confirm – mutant MEKK2 PB1-MEK5 binding signal retest – biochemical, single concentration, multiplex bead flow cytometry, confirmation; shares compounds with MEKK3 PB1 HTS; Alexa488-MEK5 binding to MEKK2 mutant; percent response, % at 10 µM; 5,900 tested, 2% active; AID 1893, 2009; in the data active = percent response mostly above about 71%, no sharp cut-off; inactive = mostly below about 38%;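 note: higher means compound restores mutant binding toward wildtype level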
MEKK3-MEK5 inh – MEKK3 wild-type PB1 binding to MEK5, inhibitors, confirmation, biochemical, bead multiplex flow cytometry, single concentration, wildtype; shares compounds with MEKK3 PB1 HTS; Alexa488-MEK5 binding to MEKK3; hits give low values; binding response (% of control), % at 10 µM; 5,900 tested, 1.8% active; AID 1894, 2009;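 active = binding response below 72% of control, or above a set upper limit, though filed actives all read lower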;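 note: 100% = DMSO only wells and 0% = binding blocked by excess unlabeled MEK5; lower values mean stronger disruption of MEK5 binding to MEKK3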
* hit, by the source's call; . = no result given; [ ] = dose if it differs, or a comment.

SMILES	MEKK3 PB1 HTS	MEKK2 mut-MEK5	Apaf-1 inh	UBC13 polyUb	MEKK2wt PB1 HTS	MEKK2wt confirm	MEKK2mut confirm	MEKK3-MEK5 inh
COc1ccc(OC)c(/C=C/C(=O)OCC(=O)N2CCN(S(=O)(=O)c3ccc(C)cc3C)CC2)c1	.	.	22	14	.	.	.	.
N/C(Cc1ccc([N+](=O)[O-])cc1)=N\OC(=O)COc1ccccc1Cl	110	1	4	2	105	.	.	.
C=CCOc1ccc(-c2n[nH]c(=S)o2)cc1	131*	0	-15	5	112	94	-2	98
COc1ccc(-c2nc(C(=O)NCCCN3CCOCC3)cc3c2[nH]c2ccccc23)cc1OC	105	15	33	30	137*	150	24	110
CCCCC(=O)NCCNc1nc2c(c(=O)n(C)c(=O)n2C)n1Cc1ccccc1	2.0*[inhibitor]	-14	8	-6	2.0*[inhibitor]	109	5	104
Cc1cccn2c(=O)c3cc(C(=O)NC4CCCC4)c(=N)n(Cc4ccc(F)cc4)c3nc12	99	0	26	14	98	.	.	.
CCOC(=O)C(=O)N1CCN(c2ccccc2OC)CC1	71*[inhibitor]	-16	-19	4	76	102	2	100
N#CC(C#N)=CC1=C2OC(c3ccccc3)=CC(c3ccccc3)=C2CCC1	74*[inhibitor]	-12	-11	2	72*[inhibitor]	75	-3	77
COc1ccc(N2C(=O)NC(NC(=O)c3ccncc3)(C(F)(F)F)C2=O)cc1 (stereo not given)	89	-4	-5	-3	92	.	.	.
O=C(Nc1ccon1)c1cccc(S(=O)(=O)N2CCCCC2)c1	99	6	1	9	101	.	.	.
Cc1n[nH]c(=O)nc1N/N=C/c1ccc(O)c([N+](=O)[O-])c1	129*	1	-4	-75	107	99	0	102
O=C(O)c1ccc(-n2c(O)c(C=C3N=c4ccccc4=N3)sc2=S)cc1	98	-7	-1	-14	78	.	.	.
O=C(NC1CC2CCCC(C1)N2Cc1ccccc1)C1CCCCC1 (stereo not given)	146*	6	-4	4	130	96	-6	100
CN(C)S(=O)(=O)c1ccc(C(=O)Nc2cc(S(=O)(=O)Nc3ccccc3Cl)ccc2N2CCCCC2)cc1	94	-3	-8	-21	94	.	.	.
O=C(NCc1ccccc1)C1CCCN(C(=O)c2ccc(F)cc2)C1 (stereo not given)	.	.	-7	0	.	.	.	.
NC(=O)c1nsc(C(=O)N(c2ccccc2)C(C(=O)NCC2CCCO2)c2cccs2)c1N (stereo not given)	99	-1	-11	40	95	.	.	.
Cc1[nH]c2ccccc2c1N=Nc1cccc(C(=O)O)c1	68*[inhibitor]	1	4	-12	95	107	4	106
COc1cccc(N(C(=O)c2snc(C(N)=O)c2N)C(C(=O)NCC2CCCO2)c2ccc3ncccc3c2)c1 (stereo not given)	102	-1	4	29	101	.	.	.
CCN(CC)c1ccc(NC(=O)CN2CCN(CC(=O)Nc3ccccc3OC)CC2)cc1	105	4	9	10	104	.	.	.
CC1C(c2ccccc2)N(C)CCC12NC(=O)NC2=O (stereo not given)	4.0*[inhibitor]	-45	-4	-4	6.0*[inhibitor]	101	-1	105
N#CCC(=O)Nc1ccc(C(=O)OCC(=O)Nc2ccccc2-c2ccccc2)cc1	141*	33	8	-4	121	103	2	102
O=C(COC(=O)c1ccc([N+](=O)[O-])o1)Nc1ccc2c(c1)OCO2	.	.	7	-3	.	.	.	.
COC(=O)CCC(=O)Nc1ccc(C)cc1OC(=O)CCC(=O)OC	114	28*	4	-3	115	96	-4	101
N#CC1=C2SCN(Cc3ccccc3)CN2C(=O)CC1c1ccc2c(c1)OCO2 (stereo not given)	101	-8	7	-4	101	.	.	.
O=C(N1CCN(c2ccccc2F)CC1)C1(c2cccs2)CCOCC1	134*	0	0	-9	106	97	2	103
SMILES	MEKK3 PB1 HTS	MEKK2 mut-MEK5	Apaf-1 inh	UBC13 polyUb	MEKK2wt PB1 HTS	MEKK2wt confirm	MEKK2mut confirm	MEKK3-MEK5 inh
CCOc1ccc2c(C)c(C)c(=O)oc2c1OCC	94	2	-10	22	93	.	.	.
CC(=O)OC(C(=O)NC1CCCCC1)c1ccncc1 (stereo not given)	75*[inhibitor]	-15	-9	-2	83	98	-5	101
N=c1c2c(ncn1Cc1ccco1)Oc1c(ccc3ccccc13)C2c1ccccc1 (stereo not given)	104	3	20	37	133	.	.	.
OC(COc1ccc(CNCCc2ccccc2F)cc1)CN1CCCCC1 (stereo not given)	102	58*	14	7	168*	140	15	109
CN1CCN(NC(=S)NC(C)(C)CC(C)(C)C)CC1	58*[inhibitor]	-4	5	7	77	103	3	105
COCCn1c(=O)[nH]c2cc(C(=O)NCCc3ccc(S(N)(=O)=O)cc3)ccc2c1=O	135*	4	2	-2	118	100	-5	103
CCc1nc(C)ccc1OC(=O)C12CC3CC(CC(C3)C1)C2	106	3	10	11	138*	92	-10	94
CN(C)c1nc(-c2ccccc2)c2cc(Cl)ccc2n1	97	0	12	23	89	.	.	.
Cc1ccc(-c2nc(C#N)c(NCc3cccc4c3OCO4)o2)cc1	70*[inhibitor]	-17	-6	8	80	94	-6	100
O=C1c2nccnc2C(=O)N1c1ccc(F)cc1	130*	0	-10	-16	112	105	6	100
Cc1c(/C=C2\SC(=O)N(CC(=O)Nc3ccc4c(c3)OCO4)C2=O)c2ccccc2n1C	2.0*[inhibitor]	-21	-1	-2	-2.0*[inhibitor]	97	-2	99
O=C(O)c1ccccc1/C=N/N1CCN(C2c3ccccc3-c3ccccc32)CC1	71*[inhibitor]	-36	10	-1	68	108	0	105
Cc1ccc(S(=O)(=O)NCCC(=O)NCc2ccccc2)cc1	110	7	-16	1	107	.	.	.
